In brackets after ≈: the same amount, converted by molar mass. Several values for one entry are separate records, joined by “and”; a condition that tells them apart may be missing. Equal entries are not always repeated.
Key:
Aedes aegypti [1] = assay: Larvicidal activity against Aedes aegypti L4 stage larvae assessed as induction of larval mortality incubated for 48 hrs; format: functional; conditions: for LC50: Aedes aegypti, 48 h
Procedure, shortened: (§1)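 Adapted WHO larval test. Compound solubilized with Tween 80 co-solvent in distilled water as stock, then diluted. Fourth-instar A. aegypti larvae, 20 per beaker, in 20 mL test solution; four replicates per concentration, plus a compound-free negative control. Mortality scored after 48 h at 28 ± 2 °C, 70 ± 10 relative humidity (dead = no response to stimulus or failure to surface). LC50 from probit analysis.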

[2] = Cytotoxicity against BALB/c mouse splenocytes assessed as reduction in cell viability incubated for 24 hrs by beta-radiation counting based [3H]-thymidine incorporation assay; design: species or system Splenocyte
Procedure, shortened: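 BALB/c mouse splenocytes seeded at 6 × 10^5 cells/well in RPMI-1640 with 10% FBS and gentamycin; compound added in DMSO at six concentrations (1, 5, 10, 25, 50, 100) in triplicate; 24 h at 37 °C, 5% CO2; then 3H-thymidine pulse and beta counting. Viability as % incorporation versus solvent-only cells; saponin positive control; highest non-toxic concentration estimated.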

[3] = Lipophilicity log P of the compound; format: physicochemical; conditions: octanol/water
Procedure, shortened: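 Calculated rather than measured, alongside the B3LYP/6-311++G(d,p) dipole moment.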

Aedes aegypti [4] = assay: Larvicidal activity against Aedes aegypti; format: functional; procedure, shortened: as §1
[5] = target: T1, Sterol carrier protein 2 (Aedes aegypti) (UniProt Q86PR3); assay: (§2) Inhibition of NBD-cholesterol binding to recombinant Aedes aegypti SCP-2 protein by fluorescence based assay
T1 sequence (whole entry): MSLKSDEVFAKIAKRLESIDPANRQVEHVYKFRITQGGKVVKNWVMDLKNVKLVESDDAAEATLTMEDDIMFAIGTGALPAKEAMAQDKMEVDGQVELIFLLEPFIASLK
Procedure, shortened: (§3)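 Competition assay with purified recombinant AeSCP-2, NBD-cholesterol and compound at increasing concentrations, read as fluorescence intensity. Separate NBD-cholesterol plus compound wells served as background where the compound interfered with fluorescence. Net signal is NBD-cholesterol/SCP-2/compound fluorescence minus that background, plotted as dose-response.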

Sterol carrier protein 2 = target: T2, Sterol carrier protein 2 (Aedes aegypti, UniProt Q86PR3); assay: as §2; procedure, shortened: as §3
T2 sequence (Q86PR3 whole entry): T1 sequence (whole entry)

Compound | LC50 (Aedes aegypti [1]) | MNTC at 24 h [2] [µM] | log(1/LC50) (Aedes aegypti [1]) | logP [3] | LC50 (Aedes aegypti [4]) [µg/mL] | inhibition [5] | EC50 (Sterol carrier protein 2) [µM]
NC(=O)N/N=C/c1ccc(Cl)c(Cl)c1 | > 200 µg/mL and > 862 µM | > 431 |  |  |  |  | 
NC(=S)N/N=C/COc1cccc(Cl)c1 | 70 µg/mL and 287 µM | 103 | 3.542 | 2.65 |  |  | 
NC(=S)N/N=C/COc1ccc(Cl)cc1 | 21.9 µg/mL and 89.9 µM | 103 | 4.046 | 2.65 |  |  | 
NC(=S)N/N=C/c1ccc(Cl)cc1 | 28.8 µg/mL and 135 µM | 23.3 | 3.873 | 2.63 |  |  | 
C/C(=N\NC(N)=S)C(C)Oc1ccc(Cl)c(Cl)c1 (stereo not drawn) | 3.95 µM |  |  | 4.87 |  |  | 
NC(=S)N/N=C/COc1cccc(Cl)c1Cl | 19.5 µg/mL and 70.1 µM | 17.9 | 4.154 | 3.3 |  |  | 
N/C(S)=N/N=C/c1ccc(Cl)c(Cl)c1 | 17.3 µg/mL and 69.7 µM | 20.2 | 4.157 | 3.27 |  |  | 
CC(C)CNC(=O)/C=C/C=C/CCCCCC/C=C/c1ccc2c(c1)OCO2 [GUINEENSINE] |  |  |  |  | 0.89 (≈ 2.32 µM) |  | 
NC(=S)N/N=C/COc1ccc(Cl)c(Cl)c1 | 5.8 µg/mL and 20.9 µM | 89.8 | 4.68 | 3.3 |  |  | 
CCCCC/C=C/C=C/C(=O)NCC(C)C [PELLITORIN] |  |  |  |  | 0.92 (≈ 4.12 µM) |  | 
COc1ccc(OC/C=N/NC(N)=S)cc1 | 120 µg/mL and 503 µM | 20.9 | 3.298 | 2.09 |  | Dose-dependent effect | 0.6
NC(=S)N/N=C/C=C/c1ccccc1 | 28.4 µg/mL and 138 µM | < 4.87 | 3.86 |  |  |  | 
CC(C)CNC(=O)/C=C/C=C/CC/C=C/c1ccc2c(c1)OCO2 [RETROFRACTAMIDE A] |  |  |  |  | 0.04 (≈ 0.122 µM) |  | 
NC(=S)N/N=C/COc1ccccc1 | 113 µg/mL and 538 µM | 119 | 3.268 | 2.01 |  |  | 
NC(=S)N/N=C/COc1ccc(Br)cc1 | 26.5 µg/mL and 92 µM | > 347 | 4.036 | 2.9 |  |  | 
NC(=S)N/N=C/c1ccc(Br)cc1 | 31.7 µg/mL and 123 µM | < 3.87 | 3.91 | 2.87 |  |  | 
CC(C)CNC(=O)/C=C/C=C/CCCC/C=C/c1ccc2c(c1)OCO2 [RETROFRACTAMIDE B] |  |  |  |  | 0.1 (≈ 0.281 µM) |  | 
NC(=S)N/N=C/c1cccc(/C=N/NC(N)=S)c1 | > 200 µg/mL |  |  |  |  |  | 
NC(=O)N/N=C/c1ccc(F)cc1 | > 200 µg/mL and > 1.1 mM | > 55.1 |  |  |  |  | 
NC(=S)N/N=C/c1ccc(O)cc1 |  | 5.12 |  |  |  | Dose-dependent effect | 5
NC(=S)N/N=C/c1ccc(F)cc1 | 61.3 µg/mL and 311 µM | 25.4 | 3.507 | 2.18 |  |  | 

Reference: ChEMBL document CHEMBL3588801, “Thiosemicarbazones as Aedes aegypti larvicidal” (Eur J Med Chem, 2015)
